Source: ChEMBL document CHEMBL1949672 (J Med Chem, 2012)

Key:
Adenosine receptor A1 = target: T1, Adenosine receptor A1 (Homo sapiens, UniProt P30542); test: Displacement of [3H]N6-phenylisopropyladenosine from human A1 adenosine receptor expressed in CHO cell membranes after 60 mins
T1 sequence (P30542 whole entry): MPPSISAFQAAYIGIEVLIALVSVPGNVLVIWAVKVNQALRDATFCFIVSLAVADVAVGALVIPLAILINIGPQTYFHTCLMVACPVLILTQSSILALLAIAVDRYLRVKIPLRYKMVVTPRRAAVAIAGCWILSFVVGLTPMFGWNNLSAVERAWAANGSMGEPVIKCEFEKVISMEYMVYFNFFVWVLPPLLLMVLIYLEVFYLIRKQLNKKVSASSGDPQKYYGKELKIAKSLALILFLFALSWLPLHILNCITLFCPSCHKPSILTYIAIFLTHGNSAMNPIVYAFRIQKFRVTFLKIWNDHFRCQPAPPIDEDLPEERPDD
Procedure, shortened: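 Membranes (40 µg/tube) from CHO cells stably expressing human A1 AR were incubated with 1 nM [3H]R-PIA in 50 mM Tris·HCl pH 7.4 with 10 mM MgCl2, at 25°C for 60 min. Nonspecific binding was defined with 10 µM CPA.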

Adenosine receptor A2a [1] = target: T2, Adenosine receptor A2a (Homo sapiens, UniProt P29274); test: Displacement of [3H]2-[p-(2-carboxyethyl)phenylethylamino]-5'-N-ethylcarboxamido-adenosine from human A2A adenosine receptor expressed in HEK293 cell membranes after 60 mins
T2 sequence (P29274 whole entry): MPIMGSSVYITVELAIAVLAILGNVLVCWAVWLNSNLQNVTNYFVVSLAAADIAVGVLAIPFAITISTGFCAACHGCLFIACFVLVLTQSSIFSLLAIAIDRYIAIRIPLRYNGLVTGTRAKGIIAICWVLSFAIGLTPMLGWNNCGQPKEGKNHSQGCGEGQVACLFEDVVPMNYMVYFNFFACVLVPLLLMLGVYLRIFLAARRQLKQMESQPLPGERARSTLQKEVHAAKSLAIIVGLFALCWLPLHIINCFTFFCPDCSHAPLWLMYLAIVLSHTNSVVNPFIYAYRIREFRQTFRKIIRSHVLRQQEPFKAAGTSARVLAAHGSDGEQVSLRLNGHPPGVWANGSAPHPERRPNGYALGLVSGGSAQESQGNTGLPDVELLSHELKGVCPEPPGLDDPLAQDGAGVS

Adenosine receptor A2a [2] = target: T2, Adenosine receptor A2a; test: Agonist activity at human A2A adenosine receptor expressed in CHO cells assessed as stimulation of forskolin-induced cAMP production at 10 uM preincubated for 45 mins prior forskolin treatment measured after 15 mins by liquid scintillation spectrometry relative to 2-[p-(2-carboxyethyl)phenylethylamino]-5'-N-ethylcarboxamido-adenosine; type: functional, cell-based
Procedure, shortened: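 CHO cells expressing human A2A AR; test compound at a single concentration of 10 µM; cyclic AMP production measured and expressed as mean percentage of the response to the full agonist CGS21680 (10 µM).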

Adenosine receptor A3 = target: T3, Adenosine receptor A3 (Homo sapiens, UniProt P0DMS8); test: Displacement of [125I]N6-(4-amino-3-iodobenzyl)adenosine-5'-N-methyluronamide from human A3 adenosine receptor expressed in CHO cell membranes after 60 mins
T3 sequence (P0DMS8 whole entry): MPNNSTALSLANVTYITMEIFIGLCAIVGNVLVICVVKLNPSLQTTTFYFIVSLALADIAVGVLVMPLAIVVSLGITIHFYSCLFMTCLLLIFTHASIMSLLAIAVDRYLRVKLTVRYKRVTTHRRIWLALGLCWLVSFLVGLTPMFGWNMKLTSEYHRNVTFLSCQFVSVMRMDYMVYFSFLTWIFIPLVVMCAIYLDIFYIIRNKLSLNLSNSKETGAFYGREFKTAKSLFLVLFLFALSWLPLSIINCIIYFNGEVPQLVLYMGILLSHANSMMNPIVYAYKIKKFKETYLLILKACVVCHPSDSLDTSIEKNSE

Adenosine receptor A2a [3] = target: T2, Adenosine receptor A2a; test: Binding affinity to A2A adenosine receptor
[4] = Displacement of [1251]PAPAAPEC from A2A adenosine receptor expressed in bovine striatal membranes after 1 hr by gamma counting; type: cell membranes, Bos taurus, Striatum, Membrane

Ki (Adenosine receptor A2a [3]) | Structure (SMILES) | Ki (Adenosine receptor A1) | Ki (Adenosine receptor A2a [1]) | Emax (Adenosine receptor A2a [2]) | Ki (Adenosine receptor A3) | Ki [4]
– | CCNC(=O)[C@H]1O[C@@H](n2cnc3c(N)nc(NCCc4ccc(CCC(=O)N[C@@H](CC(=O)O)C(=O)O)cc4)nc32)[C@H](O)[C@@H]1O | 1900 nM | 180 nM | 94.8% | 1460 nM | –
– | CCNC(=O)[C@H]1O[C@@H](n2cnc3c(N)nc(NCCc4ccc(CCC(=O)N[C@@H](Cc5ccccc5)C(=O)O)cc4)nc32)[C@H](O)[C@@H]1O | 640 nM | 63.7 nM | 103% | 260 nM | –
– | CCNC(=O)[C@H]1O[C@@H](n2cnc3c(N)nc(NCCc4ccc(CCC(=O)N[C@@H](Cc5cnc[nH]5)C(=O)O)cc4)nc32)[C@H](O)[C@@H]1O | 1000 nM | 110 nM | – | 830 nM | –
– | CCNC(=O)[C@H]1O[C@@H](n2cnc3c(N)nc(NCCc4ccc(CCC(=O)N[C@H](CCCNC(=N)N)C(=O)O)cc4)nc32)[C@H](O)[C@@H]1O | – | – | 94.7% | – | –
168 nM | COc1cc(OC)cc([C@@H](CNc2ncnc3c2ncn3[C@@H]2O[C@H](CO)[C@@H](O)[C@H]2O)c2ccccc2C)c1 | – | – | – | – | –
– | CCNC(=O)[C@H]1O[C@@H](n2cnc3c(N)nc(NCCc4ccc(CCC(=O)N[C@H](CC(=O)O)C(=O)O)cc4)nc32)[C@H](O)[C@@H]1O | 1180 nM | 110 nM | 94.3% | 790 nM | –
– | CCNC(=O)[C@H]1O[C@@H](n2cnc3c(N)nc(NCCc4ccc(CCC(=O)N[C@H](Cc5c[nH]c6ccccc56)C(=O)O)cc4)nc32)[C@H](O)[C@@H]1O | 2160 nM | 130 nM | 113% | 520 nM | –
– | CCNC(=O)[C@H]1O[C@@H](n2cnc3c(N)nc(NCCc4ccc(CCC(=O)N[C@@H](CCCNC(=N)N)C(=O)O)cc4)nc32)[C@H](O)[C@@H]1O | – | – | 94.5% | – | –
– | CCNC(=O)[C@H]1O[C@@H](n2cnc3c(N)nc(NCCc4ccc(CCC(=O)N[C@@H](CCCN=C(N)N)C(=O)O)cc4)nc32)[C@H](O)[C@@H]1O | 1110 nM | 100 nM | – | 620 nM | –
– | CCNC(=O)[C@H]1O[C@@H](n2cnc3c(N)nc(NCCc4ccc(CCC(=O)N[C@@H](Cc5c[nH]cn5)C(=O)O)cc4)nc32)[C@H](O)[C@@H]1O | – | – | 105% | – | –
– | CCNC(=O)[C@H]1O[C@@H](n2cnc3c(N)nc(NCCc4ccc(CCC(=O)N[C@@H](Cc5c[nH]c6ccccc56)C(=O)OC)cc4)nc32)[C@H](O)[C@@H]1O | 1670 nM | 87.2 nM | 104% | 140 nM | –
– | CCNC(=O)[C@H]1O[C@@H](n2cnc3c(N)nc(NCCc4ccc(CCC(=O)N[C@H](Cc5c[nH]cn5)C(=O)O)cc4)nc32)[C@H](O)[C@@H]1O | 350 nM | 40 nM | 106% | 320 nM | –
– | CCNC(=O)[C@H]1O[C@@H](n2cnc3c(N)nc(NCCc4ccc(CCC(=O)N[C@@H](Cc5c[nH]c6ccccc56)C(=O)O)cc4)nc32)[C@H](O)[C@@H]1O | 1060 nM | 71.7 nM | 95.8% | 200 nM | –
– | CCNC(=O)[C@H]1O[C@@H](n2cnc3c(N)nc(NCCc4ccc(CCC(=O)NCCNC(=S)Nc5ccc(N=C=S)cc5)cc4)nc32)[C@H](O)[C@@H]1O | – | – | – | – | 7.1 nM
– | CCNC(=O)[C@H]1O[C@@H](n2cnc3c(N)nc(NCCc4ccc(CCC(=O)N[C@H](Cc5ccccc5)C(=O)OC)cc4)nc32)[C@H](O)[C@@H]1O | 1230 nM | 84.3 nM | 92.6% | – | –
– | CCNC(=O)[C@H]1O[C@@H](n2cnc3c(N)nc(NCCc4ccc(CCC(=O)N[C@@H](Cc5ccccc5)C(=O)OC)cc4)nc32)[C@H](O)[C@@H]1O | 1080 nM | 160 nM | 111% | – | –
– | CCNC(=O)[C@H]1O[C@@H](n2cnc3c(N)nc(NCCc4ccc(CCC(=O)N[C@H](Cc5ccccc5)C(=O)O)cc4)nc32)[C@H](O)[C@@H]1O | 550 nM | 34 nM | 93.4% | 140 nM | –
– | CCNC(=O)[C@H]1O[C@@H](n2cnc3c(N)nc(NCCc4ccc(CCC(=O)N[C@H](CCCN=C(N)N)C(=O)O)cc4)nc32)[C@H](O)[C@@H]1O | 990 nM | 50 nM | – | 220 nM | –
20.1 nM | O=C(NCCN1CCCCC1)c1nc(NCC(c2ccccc2)c2ccccc2)c2ncn([C@@H]3O[C@H](CO)[C@@H](O)[C@H]3O)c2n1 | – | – | – | – | –
– | CCNC(=O)[C@H]1O[C@@H](n2cnc3c(N)nc(NCCc4ccc(CCC(=O)N[C@H](Cc5c[nH]c6ccccc56)C(=O)OC)cc4)nc32)[C@H](O)[C@@H]1O | 1610 nM | 130 nM | 119% | 250 nM | –
56 nM | CCNC(=O)[C@H]1C[C@@H](n2cnc3c(N[C@H](CC)Cc4sccc4Cl)ccnc32)[C@H](O)[C@@H]1O | – | – | – | – | –
